The source of these data is ChEMBL document CHEMBL1145113, “Synthesis and crystal structures of substituted benzenes and benzoquinones as tissue factor VIIa inhibitors” (J Med Chem, 2003).

The term IC50 denotes the concentration at which inhibition is half-maximal. Low readings indicate inhibition by little substance, high ones a need for much substance. The inhibition is the share of the control response that was lost under treatment. Low values mean a weak effect, high ones a strong effect.

The target of one assay is Coagulation factor X (Homo sapiens, UniProt P00742). In words: Inhibitory activity against coagulation factor X was determined. Summed up:
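Human factor Xa at 0.3 nM with 0.15 mM S-2765 in 50 mM Tris-HCl pH 8.0, 100 mM NaCl, 0.1% BSA. A405 background was read immediately, then hydrolysis rate (p-nitroaniline release at 405 nm) after 60 min at room temperature. Seven concentrations in duplicate; % inhibition vs control; IC50 by four-parameter logistic fit.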

The target in a further assay is T1, Coagulation factor VII (Homo sapiens, UniProt P08709).
T1 sequence (P08709 whole entry): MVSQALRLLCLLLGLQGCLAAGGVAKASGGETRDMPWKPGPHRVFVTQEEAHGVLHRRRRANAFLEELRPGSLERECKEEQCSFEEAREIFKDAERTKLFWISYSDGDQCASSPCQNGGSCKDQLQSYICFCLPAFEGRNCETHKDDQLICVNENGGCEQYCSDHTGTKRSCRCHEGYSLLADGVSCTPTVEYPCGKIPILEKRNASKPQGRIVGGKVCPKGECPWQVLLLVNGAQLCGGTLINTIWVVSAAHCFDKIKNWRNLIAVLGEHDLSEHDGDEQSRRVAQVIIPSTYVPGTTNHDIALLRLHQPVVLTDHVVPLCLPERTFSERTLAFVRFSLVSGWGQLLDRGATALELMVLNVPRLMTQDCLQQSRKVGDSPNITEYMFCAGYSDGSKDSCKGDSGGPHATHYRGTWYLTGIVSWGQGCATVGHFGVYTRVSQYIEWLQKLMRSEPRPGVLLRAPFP
Briefly: Inhibitory activity against coagulation factor VII was determined.

The next assay deals with Thrombin (Homo sapiens). Briefly: Inhibitory activity against thrombin was determined at a concentration of 30 uM.

Chain of Coagulation factor X (P00742 41-179 limits assumed): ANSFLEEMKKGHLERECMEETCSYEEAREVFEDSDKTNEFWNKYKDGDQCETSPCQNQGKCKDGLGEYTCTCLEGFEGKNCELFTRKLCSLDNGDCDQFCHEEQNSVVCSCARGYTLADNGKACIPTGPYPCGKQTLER
Chain of Coagulation factor X (P00742 235-488 limits assumed): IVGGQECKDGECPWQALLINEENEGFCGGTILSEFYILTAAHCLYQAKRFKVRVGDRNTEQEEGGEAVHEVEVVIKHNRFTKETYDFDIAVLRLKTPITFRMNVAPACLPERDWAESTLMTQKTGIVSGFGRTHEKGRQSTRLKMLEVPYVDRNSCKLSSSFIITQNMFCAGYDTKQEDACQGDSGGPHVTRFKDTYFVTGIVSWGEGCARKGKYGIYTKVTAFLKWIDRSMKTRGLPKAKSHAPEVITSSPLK

With `N=C(N)c1ccc(CNC(=O)Cc2c(-c3ccccc3)ccc(NCCc3ccccc3)c2O)cc1`, the half-maximal inhibitory concentration (IC50) on Coagulation factor X is over 30 µM.

For the compound `O=C(NCc1ccncc1)c1cc(NS(=O)(=O)Cc2ccccc2)ccc1Sc1ccccc1`, the IC50 against Coagulation factor X and at Coagulation factor VII was over 30 µM each time.

With `N=C(N)c1ccc(CNC(=O)c2cc(NS(=O)(=O)Cc3ccccc3)ccc2Sc2ccccc2)cc1`, the IC50 against Coagulation factor X and on Coagulation factor VII was over 30 µM throughout. This compound also displayed an inhibition in the assay on Thrombin (Homo sapiens) of 22%. On to `O=C(Cc1c(F)ccc(NS(=O)(=O)Cc2ccccc2)c1F)NCC1CCNCC1`, for which the IC50 at Coagulation factor X and at Coagulation factor VII was over 30 µM in each case. For `N=C(N)c1ccc(CNC(=O)Cc2c(-c3cccc(N)c3)ccc(NCc3ccccc3)c2F)cc1`, the IC50 against Coagulation factor VII worked out at 0.5 µM. As to `CN(C)c1ccc(CNC(=O)c2cc(NS(=O)(=O)Cc3ccccc3)ccc2Sc2ccccc2)cc1`, the half-maximal inhibitory concentration (IC50) against Coagulation factor X and against Coagulation factor VII was over 30 µM each time. For `N=C(N)c1ccc(CNC(=O)Cc2c(-c3ccccc3)ccc(NCCc3ccccc3)c2F)cc1`, the half-inhibitory concentration (IC50) at Coagulation factor X is over 30 µM.

In the case of `N=C(N)NCCCCCNC(=O)Cc1c(F)ccc(NS(=O)(=O)Cc2ccccc2)c1F`, the IC50 against Coagulation factor X and against Coagulation factor VII was over 30 µM each time.

On Coagulation factor VII, `N=C(N)c1cccc(CNC(=O)Cc2c(F)ccc(NS(=O)(=O)Cc3ccccc3)c2F)c1` came in with an IC50 of over 30 µM. On to `O=C(Cc1c(F)ccc(NS(=O)(=O)Cc2ccccc2)c1F)NCCCn1ccnc1`, for which the IC50 against Coagulation factor X and at Coagulation factor VII was over 30 µM in each case.

On to `CC(C)Nc1ccc(-c2ccccc2)c(CC(=O)NCc2ccc(C(=N)N)cc2)c1O`, for which the half-maximal inhibitory concentration (IC50) on Coagulation factor X is over 30 µM; against Coagulation factor VII, 2.5 µM. For the compound `O=C(Cc1c(F)ccc(NS(=O)(=O)Cc2ccccc2)c1F)NCc1ccncc1`, on Coagulation factor VII, the concentration for half-maximal inhibition (IC50) is over 30 µM. Same read-out and setting: to `O=C(NCC1CCNCC1)c1cc(NS(=O)(=O)Cc2ccccc2)ccc1Sc1ccccc1` belongs over 30 µM.

Compound `COc1c(NC(C)C)ccc(-c2ccccc2)c1CC(=O)NCc1ccc(C(=N)N)cc1` displayed a half-inhibitory concentration (IC50) on Coagulation factor X of over 30 µM.

Consider `CN(C)c1ccc(CNC(=O)Cc2c(F)ccc(NS(=O)(=O)Cc3ccccc3)c2F)cc1`, for which, on Coagulation factor VII, the half-maximal inhibitory concentration (IC50) was over 30 µM.

For `CC(C)Nc1ccc(-c2cccc(N)c2)c(CC(=O)NCc2ccc(C(=N)N)cc2)c1F`, the half-inhibitory concentration (IC50) on Coagulation factor X was over 30 µM. On Coagulation factor X, `N=C(N)c1ccc(CNC(=O)Cc2c(F)ccc(NCCc3ccccc3)c2F)cc1` yielded an IC50 of over 30 µM. `N=C(N)c1ccc(CNC(=O)Cc2c(F)ccc(NS(=O)(=O)Cc3ccccc3)c2F)cc1`: the concentration for half-maximal inhibition (IC50) at Coagulation factor X and on Coagulation factor VII was over 30 µM in each case.
